# Measurements from different studies.
# Lines come from different studies, so protocols differ.
# Target: Mitogen-activated protein kinase kinase kinase 6 (MAP3K6, Homo sapiens, UniProt O95382)
# Sequence (O95382 1-1288, as in one of the studies): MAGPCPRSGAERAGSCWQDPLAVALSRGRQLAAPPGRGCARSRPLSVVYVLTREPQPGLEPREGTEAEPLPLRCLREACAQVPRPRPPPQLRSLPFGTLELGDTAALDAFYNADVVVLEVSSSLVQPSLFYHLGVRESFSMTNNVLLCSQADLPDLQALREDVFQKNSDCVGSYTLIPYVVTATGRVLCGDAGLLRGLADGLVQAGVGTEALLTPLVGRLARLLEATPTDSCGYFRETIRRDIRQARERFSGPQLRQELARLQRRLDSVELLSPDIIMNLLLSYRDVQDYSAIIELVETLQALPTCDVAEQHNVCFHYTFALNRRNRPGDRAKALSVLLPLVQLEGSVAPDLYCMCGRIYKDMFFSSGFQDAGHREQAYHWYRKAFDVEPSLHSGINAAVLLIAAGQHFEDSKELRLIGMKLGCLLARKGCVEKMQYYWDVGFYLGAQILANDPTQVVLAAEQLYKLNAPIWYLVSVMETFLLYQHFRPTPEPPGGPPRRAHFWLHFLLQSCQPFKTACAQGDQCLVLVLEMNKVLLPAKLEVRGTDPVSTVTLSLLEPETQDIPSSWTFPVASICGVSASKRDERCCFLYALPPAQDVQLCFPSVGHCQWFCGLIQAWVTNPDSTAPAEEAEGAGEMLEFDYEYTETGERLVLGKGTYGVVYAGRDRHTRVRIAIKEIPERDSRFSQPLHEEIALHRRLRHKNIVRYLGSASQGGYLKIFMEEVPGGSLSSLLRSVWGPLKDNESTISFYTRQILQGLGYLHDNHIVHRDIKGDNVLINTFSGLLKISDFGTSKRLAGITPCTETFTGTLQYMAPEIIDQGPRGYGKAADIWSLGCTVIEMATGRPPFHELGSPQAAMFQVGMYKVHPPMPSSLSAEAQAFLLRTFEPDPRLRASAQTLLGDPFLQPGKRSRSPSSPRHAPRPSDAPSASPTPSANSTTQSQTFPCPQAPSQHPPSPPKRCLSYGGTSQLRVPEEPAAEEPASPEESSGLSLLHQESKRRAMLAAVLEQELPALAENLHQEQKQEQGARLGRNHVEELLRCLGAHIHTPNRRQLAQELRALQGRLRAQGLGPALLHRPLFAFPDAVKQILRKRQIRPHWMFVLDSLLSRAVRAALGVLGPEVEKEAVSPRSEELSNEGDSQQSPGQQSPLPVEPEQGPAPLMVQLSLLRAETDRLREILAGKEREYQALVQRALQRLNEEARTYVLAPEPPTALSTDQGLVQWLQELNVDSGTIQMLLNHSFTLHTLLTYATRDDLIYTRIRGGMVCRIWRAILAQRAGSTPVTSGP
Structure (SMILES),test,setting,remaining binding [%]
O=C(c1ccc(Nc2ncc(Cl)c(-c3cc4ccccc4s3)n2)cc1)N1CCC(N2CCCC2)CC1,"binding, competition with immobilised ligand",1 µM,80
CSc1cccnc1N1CCN(Cc2nc3ccccc3[nH]2)CC1,"cell-free assay, competition with immobilised ligand",1 µM,92
FC(F)(F)Oc1cccc(-c2cnc3ccc(-c4ccncc4)nn23)c1,"cell-free assay, competition with immobilised ligand",5 µM,96
O=C(Nc1c[nH]nc1C(=O)NC1CCNCC1)c1cc(F)cc(F)c1,"binding, competition with immobilised ligand",1 µM,84
Cc1cnn2ncc(-c3ccnc(N(C)C)n3)c2c1,binding,1 µM,81
CN([C@@H]1CCc2c(CC(=O)O)c3ccccc3n2C1)S(=O)(=O)c1ccc(F)cc1,"cell-free assay, competition with immobilised ligand",1 µM,80
c1cnn2ncc(-c3ccnc(N4CCC45COC5)n3)c2c1,binding,1 µM,61
COc1ncc2cc3ccccc3nc2c1C#N,"cell-free assay, competition with immobilised ligand",5 µM,100
CCN1CCN(Cc2ccc(C(=O)Nc3ccc(C)c(Oc4ccc5c(c4)CC(=O)N5)c3)cc2C(F)(F)F)CC1,"binding, competition with immobilised ligand",1 µM,100
C[C@@H](c1ccc(-n2cnc3c(N)ncnc32)cc1)N1CCc2nn(C)c(Cc3ccccc3)c2C1=O,"binding, competition with immobilised ligand",0.1 µM,67
CN(C)c1nccc(-c2cnc3ncccn23)n1,binding,1 µM,67
O=C(c1ccc(Nc2nccc(-c3cc4ccccc4s3)n2)cc1)N1CCC(N2CCCC2)CC1,"binding, competition with immobilised ligand",1 µM,91
COc1ccc2cc(OCC3(C(=O)O)CN(C(=O)c4ccc(F)cc4)C3)ccc2c1,"cell-free assay, competition with immobilised ligand",1 µM,95
C[C@@H]1CCN(c2nccc(-c3cnn4ncccc34)n2)C1,binding,1 µM,55
CS(=O)(=O)N1CCCC(NC(=O)[C@H](CCC2CCCCC2)NC(=O)c2ccc(CNC(=O)c3cnc4ccccn34)cc2)C1 (stereo partly shown),"cell-free assay, competition with immobilised ligand",0.1 µM,100
COc1cnc(Nc2cccc(S(N)(=O)=O)c2)nc1N1CCN(c2ccccc2)C(=O)C1,"binding, competition with immobilised ligand",1 µM,84
CNC(=O)Nc1ccc2c(c1)CC[C@@]21OC(=O)N(CC(=O)N(Cc2ccc(F)cc2)[C@@H](C)C(F)(F)F)C1=O,"cell-free assay, competition with immobilised ligand",1 µM,86
CC1CCCN1c1nccc(-c2cnn3ncccc23)n1 (stereo not shown),binding,1 µM,100
CO[C@@H](C)c1c(Nc2ccc([C@@H](N(C)C(=O)C3CCS(=O)(=O)CC3)C(F)(F)F)cc2)cnc2cc(Cl)nn12,"cell-free assay, competition with immobilised ligand",1 µM,100
N[C@H]1CCN(c2nccc(-c3cnn4ncccc34)n2)C1,binding,1 µM,82
Cc1cc(C)c(-n2ccn3nc(-c4cccnc4)cc23)cc1NC(=O)c1cc(C#N)cc(S(F)(F)(F)(F)F)c1,"cell-free assay, competition with immobilised ligand",0.1 µM,100
O=C(NCCCN1CCOCC1)c1ccc(Nc2ncc(Cl)c(-c3ccc(Cl)s3)n2)cc1,"binding, competition with immobilised ligand",1 µM,83
